For data set [1], the system named is advanced tumors. In words: Tumor response by irRECIST, survival and treatment duration. The format is in vivo, human.
Data set [2] has as its system Pan02 pancreatic syngeneic tumor model. In words: Preclinical FDG-PET, Pan02 model. The data set is classed as in vivo, mouse. The conditions noted are these: data not shown.
Data set [3] has as its system mouse syngeneic tumor models. The conditions noted are these: dependent on myeloid cells and CD8+ T cells; cited from earlier work.
Data set [4] relates to immune-cell infiltration in tumor. The data set is described as follows: Paired tumor biopsies: immunohistochemistry and TLDA gene expression. The data set is classed as in vivo, human.
The test system of data set [5] is FDG-avid tumor lesions. The data set is described as follows: 18FDG-PET metabolic response. The data set is classed as in vivo, human.
In data set [6] the test system is 4T1 breast syngeneic tumor model. In words: Preclinical FDG-PET, 4T1 model. The data set is classed as in vivo, mouse. As to conditions: 4T1 breast model, data not shown.
A short description of data set [7]: Clinical pharmacokinetics in plasma. The data set is classed as in vivo, human.
The nature of data set [8]: Phase 1 safety and tolerability. The data set is classed as in vivo, human.
In data set [9] the test system is EP4-regulated genes and immune-related circulating factors. The data set is described as follows: Blood gene expression, serum cytokines/chemokines, flow cytometry. The format is in vivo, human. A digest of the protocol:
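Patients with advanced tumors took oral drug once daily (125–750 mg) in 21-day cycles. mRNA isolated from blood was profiled on a 92-gene TaqMan Low Density Array panel. Serum/plasma levels of 36 immune-related circulating factors were measured by proteomics, ELISA and Meso Scale Discovery multiplex. Blood immune subsets were assessed by eight-color flow cytometry. Cycle 1 day 15 was compared with baseline by paired t-test.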

For data set [10], the system named is macrophage infiltration. The conditions noted are these: preclinical models; cited from earlier work.
Data set [11] relates to relapsed or refractory classical Hodgkin’s lymphoma. As to conditions: cited from earlier work.
Data set [12] has as its system primary human peripheral blood mononuclear cells (PBMCs). In words: EP4 agonist in PBMCs, TNF-α and CXCL10 by RT-PCR. As to conditions: PBMCs from healthy donors incubated with EP4 agonist. The data set is classed as cell-based.
Setting [13] is: all patients, combined incidence.
[14] abbreviates: blood, on treatment versus baseline.
Setting [15] is: cycle 1 day 15 compared with baseline.

“Also recorded” adds a separate entry of the source.

As to `C[C@H](NC(=O)c1c(C(F)F)nn(C)c1Oc1cccc(C(F)(F)F)c1)c1ccc(C(=O)O)cc1` [E7046], the “best response of stable disease, number of patients” value (“best response … of patients” below) in data set [1] (125 mg) is given as 2. Besides, the “patients with best response of durable stable disease for ≥18 weeks” value in data set [1] (125 mg (n=2/8)) was 25%. For the same compound, the “best response … of patients” value in [1] (250 mg) is listed as 2. Besides, the “patients with best response of durable stable disease for ≥18 weeks” value in data set [1] (250 mg (n=2/8)) was determined as 25%. Moreover, the “best response … of patients” value in data set [1] (750 mg) stood at 3. For the same compound, the “patients with longer duration of treatment on E7046 compared with most recent prior anticancer therapy” value in [1] (10 patients of 30) stood at 33%. Further, in data set [1] (all patients (n=30)), the disease control rate was 23%, the “objective responses by irRECIST” value was “no objective responses” and the “patients with best response of stable disease (irRECIST)” value stood at 23%. For the same compound, the “median duration of treatment” value in data set [1] (all patients, range: 1.1–30) stood at 5.9 weeks. In addition, in [2], the “FDG-PET signal compared with vehicle treatment” value is on record as “decreased the FDG-PET signal”. Also, in data set [3], the “growth of multiple mouse syngeneic tumor models” value is “inhibited the growth”. The “tumor gene expression of TNF-α and CXCL10” value in data set [4] (10 paired biopsies, without reaching statistical significance) is recorded as “upregulation”. Further, in data set [4] (individual patient case), the “increase in expression of CXCL10 in the tumor” value is on record as ~ 20% and the “increase in percentage of CD8+ T cells in the tumor” value was 31%. For the same compound, in data set [4] (paired biopsies of 11 patients, baseline to cycle 2 day 1), the “CD3+ and CD8+ T cells in tumor tissues (immunohistochemistry)” value is listed as “significant increase”. Further, the “patients with partial metabolic response (18FDG-PET)” value in data set [5] (15 evaluable patients (3/15), SUVmax reduction ≥25%) stood at 20%. Also, in [5] (individual patient case), the “FDG-PET signal reduction (partial metabolic response)” value is recorded as 31%. For the same compound, the “duration of treatment of the three patients with partial metabolic responses” value in data set [5] (longest among all patients) is 145 to 208 days. Further, the “FDG-PET signal compared with vehicle treatment” value in data set [6] is recorded as “decreased the FDG-PET signal”. In addition, the exposure versus dose entry in [7] (125 to 750 mg) is given as “dose proportional up to 500 mg, with no incremental increase at 750 mg”. Further, in [7] (all four doses, cycle 1 day 8), the “Free E7046 concentration versus Ki of EP4 inhibition” value is “reached or exceeded the preclinical Ki value”. For the same compound, the “accumulation on multiple dosing” value in data set [7] (daily oral dosing) is on record as “twofold to threefold”. The “time to maximum drug concentration” value in data set [7] (postdose, across all doses) is recorded as ~ 2 hours. In addition, in data set [8] (750 mg dose cohort), the TEAE incidence diarrhea worked out at 42.9%, the TEAE incidence fatigue was 42.9% and the TEAE incidence nausea came out at 42.9%. Moreover, in [8] (125, 250, 500 and 750 mg orally once daily, cycle 1), the “Dose-limiting toxicities (DLTs)” value was “No dose-limiting toxicities were observed; also recorded: no DLTs observed; also recorded: No DLTs were reported”. The “Maximum tolerated dose (MTD)” value in data set [8] (125 to 750 mg orally once daily) was “not reached”. Further, in [8] (all patients), the “fatal treatment-related TEAE” value is “No patients experienced a fatal treatment-related TEAE”, the “patients who discontinued treatment due to TEAEs” value came to 17% and the “patients with grade ≥3 treatment-related TEAEs” value is 10%. Further, the “patients with treatment-related SAEs” value in data set [8] (all patients (3/30)) is reported as 10%. The “patients with at least 1 TEAE” value in data set [8] (all patients (n=30)) worked out at 93%. In addition, in data set [8] (setting [13]), the “TEAE (all grades) diarrhea” value is given as 33.3%, the “TEAE (all grades) fatigue” value came to 36.7% and the “TEAE (all grades) nausea” value was determined as 30%. Further, in data set [9] (setting [14]), the “circulating gene expression of CD274 (PD-L1) and PDCD1LG2 (PD-L2)” value is “increased expression”; the “circulating gene expression of EOMES, PTGER4 and IDO1” value was “decreased expression”. For the same compound, in [9] (setting [15]), the “number of genes modulated in blood out of a 92-immune-gene panel” value came out at 16; the “number of serum cytokines and chemokines modulated out of a panel of 36” value is 14. The “serum level of CXCL10” value in data set [9] (cycle 1 day 15 compared with baseline, p=0.0015) is “significantly upregulated”. Also, the “serum level of CCL5” value in [9] (cycle 1 day 15 compared with baseline, p=0.0292) is “significantly upregulated”. The “major immune cell subsets in the blood (T cells, B cells, natural killer cells, MDSC)” value in [9] (eight-color flow cytometry, data not shown) was “no significant changes”.
Turning to `CN(C)CC(=O)N1CCC(c2ccc(NC(=O)c3nc(C#N)c[nH]3)c(C3=CCCCC3)c2)CC1` [JNJ-28312141], the macrophage infiltration result in data set [10] is listed as “substantially decreased macrophage infiltration”.
In the case of `CC1(C)CC=C(c2nc(C3CC(C)(C)OC(C)(C)C3)ccc2NC(=O)c2nc(C#N)c[nH]2)CC1` [JNJ-40346527], the objective response rate in data set [11] (1/21 patients had complete response) is on record as 5%. Further, the “patients who achieved stable disease” value in data set [11] (11/21 patients) is given as 55%.
As to `CCCCC[C@H](O)/C=C/[C@H]1[C@H](O)CC(=O)[C@@H]1CCCCCCCO` [PGE1-OH], the “expression of TNF-α and CXCL10” value in data set [12] is “dose-dependent down-regulation; also recorded: dose-dependently suppressed”.
